For assay [1], the target named is T1, Diacylglycerol lipase-beta (Homo sapiens) (UniProt Q8NCG7).
T1 sequence (whole entry): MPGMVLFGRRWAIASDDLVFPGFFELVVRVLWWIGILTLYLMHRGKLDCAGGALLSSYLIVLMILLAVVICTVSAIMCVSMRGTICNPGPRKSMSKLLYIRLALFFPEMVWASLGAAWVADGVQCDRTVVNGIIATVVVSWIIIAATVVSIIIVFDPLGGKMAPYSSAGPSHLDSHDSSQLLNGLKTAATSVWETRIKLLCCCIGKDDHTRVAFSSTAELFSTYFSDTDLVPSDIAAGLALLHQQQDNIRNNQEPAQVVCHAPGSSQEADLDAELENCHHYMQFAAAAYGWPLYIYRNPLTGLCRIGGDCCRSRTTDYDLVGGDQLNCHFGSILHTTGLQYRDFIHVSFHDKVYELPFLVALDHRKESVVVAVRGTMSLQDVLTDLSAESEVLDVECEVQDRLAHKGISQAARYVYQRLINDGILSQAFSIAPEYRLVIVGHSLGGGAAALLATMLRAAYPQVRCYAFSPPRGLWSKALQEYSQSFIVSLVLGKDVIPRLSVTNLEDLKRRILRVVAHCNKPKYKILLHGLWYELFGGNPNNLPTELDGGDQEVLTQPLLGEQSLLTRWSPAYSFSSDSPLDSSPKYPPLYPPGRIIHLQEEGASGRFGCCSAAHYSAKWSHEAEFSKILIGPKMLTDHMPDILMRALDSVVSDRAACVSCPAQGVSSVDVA
The assay can be described thus: Inhibition of recombinant DAGLbeta expressed in HEK293 cells assessed as hydrolysis of 1-stearoyl-2-arachidonoyl-glycerol to 2-AG at 25 uM after 30 mins by LC-MS method. Format: cell-based.

For assay [2], the system named is Mus musculus. The assay can be described thus: Inhibition of FAAH in C57B1/6J mouse brain membrane at 16 mg/kg, ip after 4 hrs by competitive activity-based protein profiling method relative to control. Format: functional. The note with it: route intraperitoneal. Also on record: scale not given: the % may be the effect or the level left. Summed up: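 Male C57Bl/6J mice (6-8 weeks, 20-26 g) given inhibitor i.p. in 4:1 v/v PEG300:Tween80 at 4 ul g^-1 (4-40 mg kg^-1); vehicle controls. Brain membrane proteomes (1 mg ml^-1 in PBS) labelled with FP-rhodamine (2 μM) for 30 min at room temperature. Readout by SDS-PAGE and in-gel fluorescence scanning, compared with vehicle.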

Assay [3] concerns Mus musculus. In words: Inhibition of PAFAH-1Bb in C57B1/6J mouse brain membrane at 16 mg/kg, ip after 4 hrs by competitive activity-based protein profiling-MudPIT method. Also on record: dose 16 mg/kg. The class given is functional, organism-based. The procedure, abridged:
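After i.p. dosing in 4:1 PEG300:Tween80, male C57Bl/6J mice were killed at 4 h. Brain membrane proteomes from treated and vehicle mice were labelled with FP-biotin. Labelled proteins were enriched on avidin, digested on-bead with trypsin and analysed by multidimensional LC-MS. Proteins were identified by SEQUEST, and dosed samples were compared with vehicle.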

The test system of assay [4] is Mus musculus. In words: Inhibition of MAGL in C57B1/6 mouse nucleus accumbens assessed as increase in interstitial level of 2-AG at 10 mg/kg, ip by following neuronal depolarization by microdialysis. Format: functional, organism-based. Also on record: dose 10 mg/kg. The procedure, abridged:
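Male C57Bl/6 mice received 10 mg kg^-1 i.p. 1 h before neuronal depolarization. 2-AG and AEA were sampled by in vivo microdialysis from the nucleus accumbens.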

Assay [5] concerns Mus musculus. In words: Inhibition of AARE in C57B1/6J mouse brain membrane at 16 mg/kg, ip after 4 hrs by competitive activity-based protein profiling-MudPIT method. Format: functional, organism-based. Also on record: dose 16 mg/kg. Summed up: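 Mice were dosed 16 mg kg^-1 i.p. or vehicle and killed at 4 h. Brain membrane proteomes were labelled with FP-biotin, avidin-enriched, trypsin-digested on bead, analysed by multidimensional LC-MS and identified by SEQUEST.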

Assay [6] addresses T1, Diacylglycerol lipase-beta (Homo sapiens). The assay can be described thus: Inhibition of recombinant DAGLbeta expressed in HEK293 cells assessed as hydrolysis of 1-stearoyl-2-arachidonoyl-glycerol to 2-AG at 10 uM after 30 mins by LC-MS method. Format: cell-based.
In assay [7] the test system is Mus musculus. The assay can be described thus: Change in oleic acid in intraperitoneally dosed C57B1/6J mouse brain by LC-MS. Format: functional, organism-based. The procedure, abridged:
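Male C57Bl/6J mice given 4, 8, 16 or 40 mg kg^-1 i.p. in 4:1 PEG300:Tween80 at 4 μl g^-1, or vehicle, and killed after 4 h. Whole-brain lipids were quantified by LC-MS.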

Assay [8] has as its target T2, Cytosolic phospholipase A2 (Homo sapiens) (UniProt P47712).
T2 sequence (whole entry): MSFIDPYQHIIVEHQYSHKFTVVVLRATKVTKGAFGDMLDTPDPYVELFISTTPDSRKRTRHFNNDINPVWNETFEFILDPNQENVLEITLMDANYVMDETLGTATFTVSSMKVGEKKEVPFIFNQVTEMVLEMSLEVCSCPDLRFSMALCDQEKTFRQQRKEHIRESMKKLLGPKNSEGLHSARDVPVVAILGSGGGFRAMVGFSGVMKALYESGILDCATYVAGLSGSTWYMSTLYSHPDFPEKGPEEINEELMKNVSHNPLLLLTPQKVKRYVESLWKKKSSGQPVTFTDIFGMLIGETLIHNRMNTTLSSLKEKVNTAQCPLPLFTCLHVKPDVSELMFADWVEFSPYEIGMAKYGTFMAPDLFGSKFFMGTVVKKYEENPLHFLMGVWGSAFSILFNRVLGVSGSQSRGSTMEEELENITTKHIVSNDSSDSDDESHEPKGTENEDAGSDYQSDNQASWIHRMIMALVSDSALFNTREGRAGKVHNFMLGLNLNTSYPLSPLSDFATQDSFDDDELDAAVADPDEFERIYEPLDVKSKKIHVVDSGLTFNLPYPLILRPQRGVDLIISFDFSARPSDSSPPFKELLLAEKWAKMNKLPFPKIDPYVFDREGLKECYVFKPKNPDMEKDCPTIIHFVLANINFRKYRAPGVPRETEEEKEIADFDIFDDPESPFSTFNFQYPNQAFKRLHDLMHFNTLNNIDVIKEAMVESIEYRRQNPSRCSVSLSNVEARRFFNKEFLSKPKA
The assay can be described thus: Inhibition of recombinant cPLA2 4a expressed in HEK293 cells at 20 uM by FP-rhodamine labeling method. Format: cell-based.

Assay [9] relates to Mus musculus. In words: Visceral analgesic activity against C57B1/6J mouse assessed as inhibition of acetic acid-induced writhing response for 20 mins at 16 mg/kg, ip pretreated 2 hr before acetic acid challenge. Format: functional, organism-based. Also on record: dose 16 mg/kg. The procedure, abridged:
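Male C57Bl/6J mice (6-8 weeks) dosed 16 mg kg^-1 i.p. in 4:1 v/v PEG300:Tween80, with vehicle controls. Assessed in the tetrad test for cannabinoid effects or in the acetic acid-induced abdominal stretching assay.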
Background: In writhing tests, fewer writhes than in controls are read as antinociception.

In assay [10] the test system is Mus musculus. The assay can be described thus: Inhibition of FAAH in orally dosed C57B1/6J mouse brain membrane after 4 hrs. The class given is functional, organism-based. Summed up:
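Oral dosing used male C57Bl/6J mice (6-8 weeks) given inhibitor in PEG300 vehicle at 4 ul g^-1, handled as for i.p. dosing. Brains were taken 4 h later for analysis of brain membrane hydrolase activity.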

Assay [11] relates to Mus musculus. In words: Effect on interstitial level of AEA in C57B1/6 mouse nucleus accumbens at 10 mg/kg, ip by following neuronal depolarization by microdialysis. Format: functional, organism-based. Also on record: dose 10 mg/kg. The procedure, abridged:
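In vivo microdialysis from nucleus accumbens of C57Bl/6 mice after 10 mg kg^-1 i.p. Drug was given 1 h before neuronal depolarization, and interstitial AEA and 2-AG were measured in the dialysate.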

Activity calls are given as the source filed them. No cut-off for these calls is given here.

Take `O=C(Oc1ccc([N+](=O)[O-])cc1)N1CCC(C(O)(c2ccc3c(c2)OCO3)c2ccc3c(c2)OCO3)CC1`: the inhibition result in [1], in assay [3], in [5], in assay [6] and in [8] was “inactive” each time. The molecule further showed an Activity in [2] of 35%. Moreover, the inhibition result in assay [4] and in assay [10] was “Active” in each case. The outcome in [7] and in [11] was inactive. In assay [9], the outcome was Active.
